Assay results taken from ChEMBL document CHEMBL1157855, “Synthesis and biological activity of n-butylphthalide derivatives” (Eur J Med Chem, 2010).

Columns and labels:
Aorta [1] = assay: Vasorelaxant activity in rat thoracic aorta assessed as relaxation of resting tension
Aorta [2] = assay: Vasorelaxant activity in rat thoracic aorta assessed as inhibition of norepinephrine-induced contractions Ca2+-free medium; type: functional, tissue-based
[3] = Toxicity in ip dosed mouse; type: organism-based; settings: in vivo
Summary of the method: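 Acute toxicity test in mice with test article given by intraperitoneal injection; read-out was the LD50 (mg/kg).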

**Q.** With `CCCCC1OC(=O)c2ccc(Cl)cc21` (stereo not given) as the molecule, how does the Activity (Aorta [1]) read?
**A.** The Activity was “Dose-dependent effect”.

**Q.** Which Activity (Aorta [1]) does the source give for `CCCCC1OC(=O)c2ccc(Br)cc21` (stereo not given) here?
**A.** Its Activity is “Dose-dependent effect”.

**Q.** With `CCCCC1OC(=O)c2ccccc21` (stereo not drawn) [RAC-3-N-BUTYLPHTHALIDE] as the molecule, how does the IC50 (Aorta [2]) read?
**A.** Its IC50 is 130 µM.

**Q.** What about the LD50 [3] of the same molecule?
**A.** The LD50 was 751 mg/kg.

**Q.** For `CCCCC1OC(=O)c2cc(Br)ccc21` (stereo not given), which IC50 (Aorta [2]) is on record?
**A.** The IC50 was 107 µM.

**Q.** And the inhibition (Aorta [2])?
**A.** Its inhibition is “Dose-dependent effect”.

**Q.** What about the LD50 [3] of the same molecule?
**A.** Its LD50 is > 1000 mg/kg.

**Q.** Which IC50 (Aorta [2]) does the source give for `CCCCC1OC(=O)c2cc(F)ccc21` (stereo not given) here?
**A.** The IC50 was 132 µM.

**Q.** And the inhibition (Aorta [2])?
**A.** Its inhibition is “Dose-dependent effect”.

**Q.** What about the LD50 [3] of the same molecule?
**A.** Its LD50 is 593 mg/kg.
